How the values were obtained:
[1] = Radio-HPLC analysis of radiolabelled metabolites in rat plasma and brain; conditions: 40 min after injection
[2] = biological target: multidrug resistance proteins (MRPs) at the murine BBB (Mus musculus, UniProt O35379); conditions: single 60-min PET scans, n = 4 each
[3] = tested on: multidrug resistance proteins (MRPs) at the murine BBB; conditions: wild-type mice, MK571 20 mg/kg iv 30 min before scan
[4] = Plasma protein binding by ultrafiltration; assay type: in vitro ADME; conditions: rat plasma, n = 3
[5] = tested on: P-glycoprotein (Pgp) at the blood-brain barrier
[6] = tested on: P-glycoprotein (Pgp) at the blood-brain barrier; test: Paired small-animal PET scans in rats before and after tariquidar
human MDR1 (Pgp) [7] = biological target: T1, human MDR1 (Pgp) (Homo sapiens, UniProt P08183); test: Concentration equilibrium transport assay in LLC-MDR1 cells; assay type: cell-based; conditions: 50 μM both chambers, 6 h, with/without tariquidar 0.5 μM
human MRP1 = human MRP1 (Homo sapiens, UniProt P33527); test: Concentration equilibrium transport assay in LLC-MRP1 cells; assay type: cell-based; conditions: 50 μM both chambers, 6 h, with/without MK571 50 μM
In short: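 LLC-PK1 transfected with MRP1, ≤13 passages, seeded at 0.3 × 10^6 cells/cm2 on polyester filters; assayed 5–7 days post-confluence in Opti-MEM after 1 h pre-incubation ± MK571 50 µM. Test compound 50 µM in both chambers; both sampled at 60, 120, 240, 360 min; 37°C, 5% CO2, 50 rpm; triplicate. Integrity: TEER, [14C]mannitol; calcein-AM 1 µM positive control.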

murine Mdr1a (Pgp) = murine Mdr1a (Pgp) (Mus musculus, UniProt P21447); test: Concentration equilibrium transport assay in LLC-Mdr1a cells; assay type: cell-based; conditions: 50 μM both chambers, 6 h, with/without tariquidar 0.5 μM
human MDR1 (Pgp) [8] = biological target: T1, human MDR1 (Pgp); conditions: tariquidar 0.5 μM; ref Luna-Tortós et al. 2008; cited from earlier work
[9] = tested on: P-glycoprotein (Pgp) at the blood-brain barrier; conditions: naïve rats, 15 mg/kg; ref Kuntner et al. 2010; cited from earlier work

T1 sequence (P08183 whole entry): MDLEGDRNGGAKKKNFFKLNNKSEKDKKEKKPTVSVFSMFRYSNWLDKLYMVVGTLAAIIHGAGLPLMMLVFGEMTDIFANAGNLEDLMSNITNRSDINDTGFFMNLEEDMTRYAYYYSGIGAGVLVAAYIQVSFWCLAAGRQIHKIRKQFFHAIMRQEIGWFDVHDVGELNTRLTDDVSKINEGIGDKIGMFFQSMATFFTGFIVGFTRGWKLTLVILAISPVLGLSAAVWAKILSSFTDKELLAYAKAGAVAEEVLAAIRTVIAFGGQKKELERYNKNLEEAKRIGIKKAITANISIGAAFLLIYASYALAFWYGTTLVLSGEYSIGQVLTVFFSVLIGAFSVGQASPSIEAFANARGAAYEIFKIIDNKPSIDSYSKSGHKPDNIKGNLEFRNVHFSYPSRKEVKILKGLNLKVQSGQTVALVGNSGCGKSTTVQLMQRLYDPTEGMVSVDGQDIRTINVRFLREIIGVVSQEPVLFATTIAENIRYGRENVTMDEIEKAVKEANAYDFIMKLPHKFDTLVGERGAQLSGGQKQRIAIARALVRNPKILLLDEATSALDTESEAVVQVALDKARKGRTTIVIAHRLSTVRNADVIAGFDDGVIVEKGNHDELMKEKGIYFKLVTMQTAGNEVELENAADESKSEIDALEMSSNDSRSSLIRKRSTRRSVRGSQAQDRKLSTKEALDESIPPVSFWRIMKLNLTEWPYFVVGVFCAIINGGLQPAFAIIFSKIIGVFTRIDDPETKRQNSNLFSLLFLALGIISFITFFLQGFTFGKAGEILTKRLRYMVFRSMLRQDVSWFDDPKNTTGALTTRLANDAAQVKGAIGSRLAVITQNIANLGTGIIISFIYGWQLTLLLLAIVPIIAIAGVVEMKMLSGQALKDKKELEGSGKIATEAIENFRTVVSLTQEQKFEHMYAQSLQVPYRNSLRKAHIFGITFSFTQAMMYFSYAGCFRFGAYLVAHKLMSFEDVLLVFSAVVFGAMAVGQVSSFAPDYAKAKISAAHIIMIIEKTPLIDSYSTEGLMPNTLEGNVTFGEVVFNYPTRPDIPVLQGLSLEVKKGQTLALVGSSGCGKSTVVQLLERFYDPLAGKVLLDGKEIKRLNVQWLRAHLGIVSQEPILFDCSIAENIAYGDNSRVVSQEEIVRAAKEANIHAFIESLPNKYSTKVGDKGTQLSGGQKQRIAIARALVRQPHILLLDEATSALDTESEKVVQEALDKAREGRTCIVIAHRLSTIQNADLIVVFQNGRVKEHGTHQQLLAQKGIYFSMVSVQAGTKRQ
murine Mdr1a (Pgp), sequence (P21447 whole entry): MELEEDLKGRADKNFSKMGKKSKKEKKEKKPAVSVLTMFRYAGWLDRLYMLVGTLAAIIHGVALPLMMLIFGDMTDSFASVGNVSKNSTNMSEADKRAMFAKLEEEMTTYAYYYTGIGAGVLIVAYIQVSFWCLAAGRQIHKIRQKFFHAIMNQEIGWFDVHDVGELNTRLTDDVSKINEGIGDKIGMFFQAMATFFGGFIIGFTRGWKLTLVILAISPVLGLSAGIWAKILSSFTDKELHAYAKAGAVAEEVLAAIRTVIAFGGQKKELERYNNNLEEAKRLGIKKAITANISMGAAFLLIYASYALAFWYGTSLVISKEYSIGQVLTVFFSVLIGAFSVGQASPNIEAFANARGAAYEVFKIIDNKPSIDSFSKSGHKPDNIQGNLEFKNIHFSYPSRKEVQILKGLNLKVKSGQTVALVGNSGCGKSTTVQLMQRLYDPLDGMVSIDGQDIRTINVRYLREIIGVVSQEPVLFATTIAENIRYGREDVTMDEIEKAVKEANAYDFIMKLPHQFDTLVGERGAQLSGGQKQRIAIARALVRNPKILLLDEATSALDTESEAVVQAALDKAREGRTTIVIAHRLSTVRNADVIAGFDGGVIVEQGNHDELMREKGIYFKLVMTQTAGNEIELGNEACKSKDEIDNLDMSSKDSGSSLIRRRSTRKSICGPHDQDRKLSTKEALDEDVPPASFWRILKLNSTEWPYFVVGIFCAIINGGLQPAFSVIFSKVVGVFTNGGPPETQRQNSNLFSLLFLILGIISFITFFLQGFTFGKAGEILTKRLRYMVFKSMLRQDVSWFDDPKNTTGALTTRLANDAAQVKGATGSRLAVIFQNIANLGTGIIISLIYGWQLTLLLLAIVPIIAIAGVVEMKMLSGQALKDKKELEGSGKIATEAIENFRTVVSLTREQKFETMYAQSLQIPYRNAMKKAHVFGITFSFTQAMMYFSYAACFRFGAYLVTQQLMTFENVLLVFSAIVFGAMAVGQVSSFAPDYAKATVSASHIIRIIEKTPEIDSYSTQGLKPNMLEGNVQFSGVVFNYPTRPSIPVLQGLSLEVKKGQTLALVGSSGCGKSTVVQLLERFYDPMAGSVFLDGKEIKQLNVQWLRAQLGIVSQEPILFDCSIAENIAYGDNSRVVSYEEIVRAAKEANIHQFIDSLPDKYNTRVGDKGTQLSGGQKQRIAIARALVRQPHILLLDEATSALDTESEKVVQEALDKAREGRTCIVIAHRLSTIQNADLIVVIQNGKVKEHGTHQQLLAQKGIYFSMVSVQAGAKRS
human MRP1, sequence (P33527 whole entry): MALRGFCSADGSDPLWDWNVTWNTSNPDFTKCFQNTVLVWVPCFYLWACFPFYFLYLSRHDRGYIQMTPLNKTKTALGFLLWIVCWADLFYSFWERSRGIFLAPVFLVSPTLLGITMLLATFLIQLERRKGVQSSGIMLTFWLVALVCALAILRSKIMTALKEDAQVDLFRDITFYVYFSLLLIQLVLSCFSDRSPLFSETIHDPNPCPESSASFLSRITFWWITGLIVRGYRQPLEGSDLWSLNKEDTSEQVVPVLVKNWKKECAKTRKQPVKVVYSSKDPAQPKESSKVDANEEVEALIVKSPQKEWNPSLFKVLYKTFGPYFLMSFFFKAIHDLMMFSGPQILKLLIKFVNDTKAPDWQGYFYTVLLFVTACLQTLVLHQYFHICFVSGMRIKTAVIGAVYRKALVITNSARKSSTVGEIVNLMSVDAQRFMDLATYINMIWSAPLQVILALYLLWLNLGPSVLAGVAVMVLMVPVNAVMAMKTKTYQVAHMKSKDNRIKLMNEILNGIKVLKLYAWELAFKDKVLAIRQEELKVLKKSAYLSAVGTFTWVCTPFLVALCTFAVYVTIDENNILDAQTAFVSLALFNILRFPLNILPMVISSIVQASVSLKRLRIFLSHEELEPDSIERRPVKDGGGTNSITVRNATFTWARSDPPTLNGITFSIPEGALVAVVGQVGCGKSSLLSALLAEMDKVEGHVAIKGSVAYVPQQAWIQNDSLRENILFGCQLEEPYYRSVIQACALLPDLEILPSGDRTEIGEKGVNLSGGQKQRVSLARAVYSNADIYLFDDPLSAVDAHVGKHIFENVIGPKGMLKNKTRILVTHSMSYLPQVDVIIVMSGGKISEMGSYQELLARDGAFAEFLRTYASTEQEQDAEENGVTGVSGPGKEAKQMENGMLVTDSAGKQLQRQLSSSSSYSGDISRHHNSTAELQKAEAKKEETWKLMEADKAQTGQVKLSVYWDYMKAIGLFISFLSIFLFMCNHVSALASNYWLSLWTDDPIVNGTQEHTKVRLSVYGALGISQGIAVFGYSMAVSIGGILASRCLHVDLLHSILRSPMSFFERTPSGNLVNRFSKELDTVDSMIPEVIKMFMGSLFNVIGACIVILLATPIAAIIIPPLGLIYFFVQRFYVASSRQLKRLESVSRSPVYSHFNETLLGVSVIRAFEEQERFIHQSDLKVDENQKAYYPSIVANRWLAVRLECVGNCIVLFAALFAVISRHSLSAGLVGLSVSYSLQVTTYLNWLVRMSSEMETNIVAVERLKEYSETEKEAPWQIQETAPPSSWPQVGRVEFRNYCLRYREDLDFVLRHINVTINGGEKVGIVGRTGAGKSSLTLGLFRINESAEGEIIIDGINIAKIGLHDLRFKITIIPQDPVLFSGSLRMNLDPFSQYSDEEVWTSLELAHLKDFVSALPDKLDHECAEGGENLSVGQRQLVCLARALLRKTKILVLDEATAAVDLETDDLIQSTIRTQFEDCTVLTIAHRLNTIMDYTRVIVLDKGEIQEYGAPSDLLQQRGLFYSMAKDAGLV

For `CCC1(c2ccccc2)C(=O)NC(=O)N([11CH3])C1=O` (centres unmarked) [[^11C]mephobarbital], the “total activity in brain in the form of unchanged parent” value ([1]; rat brain tissue extracts, n = 5) was 96±6%, the “total activity in plasma as unchanged parent” value ([1]; rat plasma) was > 85% and the “Brain uptake, wild-type versus Mrp1(-/-) mice” value [2] was “did neither differ”. For the same molecule, the “Brain uptake, untreated versus MK571 pretreated mice” value [3] was “did neither differ”, the “fraction unbound in plasma” value [4] was 0.21±0.05 and the “Blood activity concentrations (SUV), comparison of groups and scans” value ([5]; 25 and 60 min, wild-type and Mdr1a/b(-/-) mice, scan 1 and 2, three comparisons excepted (p < 0.05)) was “similar”. The “Brain AUC0-60, wild-type versus Mdr1a/b(-/-) mice” value ([5]; scan 1 and scan 2, respectively, n = 3 each) was “not significantly different”, the “Brain AUC0-60, scan 2 relative to scan 1” value ([5]; wild-type mice, tariquidar 15 mg/kg, p = 0.013) was “significantly decreased” and the “Peak brain activity uptake (SUV)” value ([6]; scan 1 (before tariquidar), about 1 min after iv injection, n = 3) was 3.1±0.2 SUV. For the same molecule, the “brain-to-blood AUC0-60 ratio” value ([6]; scan 1 (before tariquidar), n = 3) was 2.0±0.5, the “brain-to-blood AUC0-60 ratio in scan 1 as compared to (R)-[11C]verapamil” value ([6]; scan 1, Supplementary Fig. S1) was “two times higher” and the “brain-to-blood AUC0-60 ratio” value ([6]; scan 2 (after tariquidar 15 mg/kg iv), n = 3) was 2.4±0.3.
For `CCC1(c2ccccc2)C(=O)NC(=O)N(C)C1=O` (centres unmarked) [mephobarbital, methylphenobarbital], the “basolateral-to-apical transport by human MDR1” value (human MDR1 (Pgp) [7]) was “lack of active transport”, the “basolateral-to-apical transport by human MRP1” value (human MRP1) was “lack of active transport” and the “basolateral-to-apical transport by murine Mdr1a” value (murine Mdr1a (Pgp)) was “lack of active transport”.
For `CCC1(c2ccccc2)C(=O)NC(=O)NC1=O` [phenobarbital], the “inhibition of MDR1 transport by tariquidar” value (human MDR1 (Pgp) [8]) is listed as 54%.
For `COc1cc2c(cc1OC)CN(CCc1ccc(NC(=O)c3cc(OC)c(OC)cc3NC(=O)c3cnc4ccccc4c3)cc1)CC2` [tariquidar], the “inhibition of Pgp at the BBB” value [9] is listed as “completely inhibit Pgp”.

From publication PMC3778256 (Epilepsy research, 2012)
